Experimental data of several laboratories.
Protocols differ between the studies behind these lines.
PDE10A: cAMP and cAMP-inhibited cGMP 3',5'-cyclic phosphodiesterase 10A (PDE10A, Homo sapiens, UniProt Q9Y233)
SLC6A3: Sodium-dependent dopamine transporter (SLC6A3, Homo sapiens, UniProt Q01959)
DRD3: D(3) dopamine receptor (DRD3, Homo sapiens, UniProt P35462)

COc1cc2ncnc(Cc3cccc(Cl)c3)c2cc1OC
inhibition (PDE10A; enzyme activity, inhibitor, FP; 0.1 µM): 68%

CCOC(=O)[C@@]12C[C@@H]1[C@@H](n1ccc3c(NCCCCc4ccccc4)nc(C#Cc4ccccc4)nc31)[C@H](O)[C@@H]2O
inhibition (SLC6A3; ligand displacement, radioligand; 10 µM): 66%

Cc1ccc(NS(=O)(=O)c2c(C)[nH]c(C)c2C(=O)N2CCC(F)(F)C2)cc1Cl
Emax (DRD3; β-arrestin recruitment, agonist; 90 min): 95%

COc1ccc2nccc(Cc3ccc(OC)c(OC)c3)c2c1
inhibition (PDE10A; enzyme activity, inhibitor, FP; 0.1 µM): 3%

OC[C@@]12C[C@@H]1[C@@H](n1cnc3c(NC(C4CCC4)C4CCC4)nc(C#Cc4ccc(Cl)s4)nc31)[C@H](O)[C@@H]2O
inhibition (SLC6A3; ligand displacement, radioligand; 10 µM): 78%

COc1ccc2oc(-c3ccc4nc(N)oc4c3)c/c(=N\c3ccccc3NC(=O)CCN)c2c1
remaining binding (AP2-associated protein kinase 1 (AAK1, Homo sapiens, UniProt Q2M2I8); binding; 1 µM): 98%

N#CC[C@@]12C[C@@H]1[C@@H](n1cnc3c(NCCCCCc4ccccc4)nc(I)nc31)[C@H](O)[C@@H]2O
inhibition (SLC6A3; ligand displacement, radioligand; 10 µM): 23%

Cc1[nH]c(C)c(S(=O)(=O)Nc2ccc(C(F)(F)F)c(Cl)c2)c1C(=O)NCC(F)(F)F
Emax (DRD3; β-arrestin recruitment, agonist; 90 min): 98%

CCOC(=O)[C@@]12C[C@@H]1[C@@H](n1cnc3c(NCCO)nc(I)nc31)[C@H](O)[C@@H]2O
inhibition (SLC6A3; ligand displacement, radioligand; 10 µM): 20%

COc1ccc2c(Cc3ccc(OC)c(OC)c3)nccc2c1
inhibition (PDE10A; enzyme activity, inhibitor, FP; 0.1 µM): 25%

Cc1[nH]c(C)c(S(=O)(=O)Nc2ccc(C(F)(F)F)c(Cl)c2)c1C(=O)N1CCC(F)(F)C1
Emax (DRD3; β-arrestin recruitment, agonist; 90 min): 103%

C1=C/COCc2cc(ccc2OCCN2CCCC2)Nc2nccc(n2)-c2cccc(c2)COC/1
remaining binding (Serine/threonine-protein kinase D1 (PRKD1, Homo sapiens, UniProt Q15139); binding; 0.1 µM): 100%

N#C[C@@]12C[C@@H]1[C@@H](n1cnc3c(Nc4ccccc4)nc(C#Cc4ccc(Cl)s4)nc31)[C@H](O)[C@@H]2O
inhibition (SLC6A3; ligand displacement, radioligand; 10 µM): 74%

COc1ccc2nccc(Cc3cccc(-c4ccc(CO)cc4)c3)c2c1
inhibition (PDE10A; enzyme activity, inhibitor, FP; 0.1 µM): 0%

Cc1[nH]c(C)c(S(=O)(=O)Nc2ccc(C(F)(F)F)c(Br)c2)c1C(=O)N1CCCC1
Emax (DRD3; β-arrestin recruitment, agonist; 90 min): 91%

CCCCC(=O)Nc1ccc(-c2ccc3ncn(CCC)c(=O)c3c2)cn1
remaining binding (Dual specificity protein kinase CLK4 (CLK4, Homo sapiens, UniProt Q9HAZ1); binding, competition with immobilised ligand; 0.5 µM): 86%

c1ccc2c(Cc3ccc4cn(C5COC5)nc4c3)nccc2c1
inhibition (PDE10A; enzyme activity, inhibitor, FP; 0.1 µM): 0%

Cc1[nH]c(C)c(S(=O)(=O)Nc2ccc(C(C)C)cc2)c1C(=O)N1CCCC1
Emax (DRD3; β-arrestin recruitment, agonist; 90 min): 96%

N#C[C@@]12C[C@@H]1[C@@H](n1cnc3c(Nc4ccc(Cl)c(Cl)c4)nc(I)nc31)[C@H](O)[C@@H]2O
inhibition (SLC6A3; ligand displacement, radioligand; 10 µM): -9%

Cc1[nH]cc(S(=O)(=O)Nc2ccc(C(F)(F)F)c(Cl)c2)c1C(=O)N(C)C
Emax (DRD3; β-arrestin recruitment, agonist; 90 min): 83%

COc1cc2ncnc(C(=O)c3cccc4ccccc34)c2cc1OC
inhibition (PDE10A; enzyme activity, inhibitor, FP; 0.1 µM): 52%

Cc1[nH]c(C)c(S(=O)(=O)Nc2ccc(C(F)(F)F)c(Cl)c2)c1C(=O)N1CCCC1
Emax (DRD3; β-arrestin recruitment, agonist; 90 min): 92%

Cc1cc(O)c(-c2ccc([C@@H](C)CN(C)C)cc2)c2c1[nH]c(=O)c1sccc12
inhibition (Cyclin-dependent kinase 12 (CDK12, Homo sapiens, UniProt Q9NYV4); enzyme activity, inhibitor; 0.1 µM): 0.174%

COc1cc2ncnc(Cc3cccc(-c4ccc(C)cc4)c3)c2cc1OC
inhibition (PDE10A; enzyme activity, inhibitor, FP; 0.1 µM): 78%

OC[C@@]12C[C@@H]1[C@@H](n1cnc3c(N[C@@H](C4CCC4)C4CC4)nc(C#Cc4ccc(Cl)s4)nc31)[C@H](O)[C@@H]2O
inhibition (SLC6A3; ligand displacement, radioligand; 10 µM): 80%

c1ccc(-c2cccc(Cc3ccnc4ccccc34)c2)cc1
inhibition (PDE10A; enzyme activity, inhibitor, FP; 0.1 µM): 0%

Cc1[nH]c(C)c(S(=O)(=O)Nc2ccc(C(F)(F)F)c(Cl)c2)c1C(=O)N1CC(F)(F)C(F)(F)C1
Emax (DRD3; β-arrestin recruitment, agonist; 90 min): 100%

N#CC[C@@]12C[C@@H]1[C@@H](n1cnc3c(Nc4ccccc4)nc(I)nc31)[C@H](O)[C@@H]2O
inhibition (SLC6A3; ligand displacement, radioligand; 10 µM): 54%
